Data as given in paper PMC9904295 (Drug Delivery, 2023).

Tests used:
[1] = Pharmacokinetic study in rats, intravenous; type: in vivo, Sprague-Dawley rats; conditions: i.v., 5 mg/kg in OXA
Procedure, shortened: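 Twelve Sprague-Dawley rats (half male) were split into two groups and given one i.v. dose equivalent to 5 mg/kg. The free drug was prepared in 5% glucose. Retro-orbital blood was taken at 0.083–24 h and centrifuged at 12,000 rpm for 5 min. Plasma drug was measured by UPLC-MS/MS and total Pt by ICP-MS. Non-compartmental analysis gave AUC, Cmax, t1/2, MRT and CL; mean ± SD, n = 6.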

[2] = Toxicity evaluation after repeated dosing; type: in vivo; conditions: ICR mice
Procedure, shortened: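 Male ICR mice (17–18 g) were randomised into six groups (n = 10), with 5% glucose as control. Test compound was given i.v. every 3 days for five doses at 7.5 or 10 mg/kg (free form) or 7.5, 10 or 15 mg/kg drug-equivalent (nanoparticle). At the end, organs were harvested for viscera index, whole blood was taken for routine counts, and serum TP, ALB, UREA and Cr were measured. Data are mean ± SD, Student's t test.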

[3] = test system: SW620 cells; experiment: In vivo antitumor efficacy in xenograft tumor-bearing mice; design: species or system BALB/c nude mice; conditions: xenograft tumor-bearing nude mice, i.v. once a week
Procedure, shortened: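 Male BALB/c nude mice (18–20 g) were inoculated with 3 × 10^6 SW620 cells at the right third fat pad. At tumors of about 100–200 mm3 they were randomised into six groups, with 5% glucose as control. Test compound was given i.v. by tail vein once a week for 4 weeks at 5 or 10 mg/kg (free form) or 5, 10 or 20 mg/kg (nanoparticle). Tumor volume (L × W × W/2) and body weight were measured three times weekly, and RTV = V/V0. Tumors were weighed at the end; n = 6, mean ± SD, Student's t test.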

[4] = analyte total Pt (ICP-MS) in plasma

Q: With O=C1[O][Pt]2([NH][C@@H]3CCCC[C@H]3[NH]2)[O]C1=O [OXA, oxaliplatin] as the compound, how does the AUC0-t ([1]; analyte OXA in plasma) read?
A: 1940 ± 390 ng·h/mL

Q: What about the “AUC0-∞” value ([1]; analyte OXA in plasma) of the same compound?
A: 2030 ± 550 ng·h/mL

Q: What about the CL ([1]; analyte OXA in plasma) of the same compound?
A: 2,580 ± 560 mL/h/kg

Q: What about the Cmax ([1]; analyte OXA in plasma) of the same compound?
A: 9580 ± 1420 ng/mL

Q: And the T1/2 ([1]; analyte OXA in plasma)?
A: 0.16 ± 0.07 h

Q: What about the Vz ([1]; analyte OXA in plasma) of the same compound?
A: 567 ± 70 mL/kg

Q: What about the AUC0-t [1, 4] of the same compound?
A: 13000 ± 3440 ng·h/mL

Q: And the “AUC0-∞” value [1, 4]?
A: 19980 ± 5650 ng·h/mL

Q: And the CL [1, 4]?
A: 127.98 ± 36.2 mL/h/kg

Q: What about the Cmax [1, 4] of the same compound?
A: 4760 ± 680 ng/mL

Q: And the T1/2 [1, 4]?
A: 17.52 ± 0.52 h

Q: What about the Vz [1, 4] of the same compound?
A: 3,220 ± 818 mL/kg

Q: And the UREA ([2]; 10 mg/kg i.v. every 3 days for five times)?
A: significant decrease

Q: What about the “biochemical indexes (TP, ALB, UREA, Cr)” value ([2]; i.v. every 3 days for five times, except UREA at 10 mg/kg) of the same compound?
A: No significant change

Q: What about the “tumor growth inhibition, dose dependence” value [3] of the same compound?
A: dose-dependent tumor growth inhibition
